By IC50 is commonly meant the concentration that gives 50% inhibition. A higher IC50 goes with weaker potency.

One assay relates to SW-620. Nature of the assay: Growth inhibition of human SW620 cells up to 30 uM after 48 hrs by MTT assay. Type of assay: functional, cell-based. An outline of the steps:
(§1)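 Adherent cells grown with 10% FBS, 2 mM L-glutamine and penicillin/streptomycin at 37 °C, 5% CO2. Seeded at 3000 cells/well and attached for 18 h. Compound added at a final 30 μM in 1% DMSO for 48 h. MTT then added (final 0.5 mg/mL) for 4 h, formazan dissolved in DMSO, absorbance read at 580 nm. Negative control 1% DMSO, doxorubicin positive control. Run in duplicate. IC50 versus negative control.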
In general terms: Tetrazolium dyes change colour on reduction, which living cells bring about.

A further assay concerns NCI-H460. Nature of the assay: Growth inhibition of human NCI-H460 cells up to 30 uM after 48 hrs by MTT assay. The class given is functional, cell-based. An outline of the steps:
as §1

The test system of another assay is Bacillus spizizenii. Nature of the assay: Antibacterial activity against Bacillus subtilis ATCC 6633 up to 30 uM after 24 hrs by spectrophotometric method. Type of assay: functional, organism-based. An outline of the steps:
(§2)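 Bacteria grown on tryptic soy agar at 37 °C for 24 h. One colony moved to tryptic soy broth and adjusted to 10^4−10^5 CFU/mL. Compound in DMSO, diluted with water to a 600 μM stock in 20% DMSO, then added to broth at a final 30 μM in 1% DMSO. Incubated 37 °C for 24 h, OD600 read. Rifampicin positive control. IC50 taken as 50% growth inhibition.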

For the next assay, the system named is Staphylococcus aureus. The assay can be described thus: Antibacterial activity against Staphylococcus aureus ATCC 25923 up to 30 uM after 24 hrs by spectrophotometric method. The class given is functional, organism-based. The procedure, abridged: as §2
The test system of a further assay is Escherichia coli. The assay can be described thus: Antibacterial activity against Escherichia coli ATCC 25922 up to 30 uM after 24 hrs by spectrophotometric method. The class given is functional, organism-based. An outline of the steps: as §2
Assay [1] is described as follows: Inhibition of DNA polymerase (unknown origin). Details: species or system Homo sapiens.
For the next assay, the system named is HeLa. Nature of the assay: Growth inhibition of human HeLa cells. Type of assay: functional. Particulars: read-out: LD50 (the source's name).
The next assay deals with MCF7. The assay can be described thus: Growth inhibition of human MCF7 cells. The class given is functional. Particulars: read-out: LD50 (the source's name).

Calls of active or inactive are those of the source. The calls are words filed in the database; no cut-off is given here.

On to `CC(C)[C@H]1CC[C@@]2(OC(=O)/C(=C/[C@H]3C=C(CO)CC[C@@H]3C(C)C)CO)COC(=O)[C@H]2[C@@H]1/C=C(\CO)C(=O)O`, for which the “growth inhibition (GI)” value with SW-620 and in the assay with NCI-H460 was “inactive” each time. The outcome in the assay with Bacillus spizizenii, with Staphylococcus aureus and with Escherichia coli was inactive.

Regarding `CC(=O)OC/C(=C\[C@H]1C=C(CO)CC[C@@H]1C(C)C)C(=O)O`, the “growth inhibition (GI)” value in the assay with SW-620 and in the assay on NCI-H460 was “inactive” in each case. Besides, the result in the assay on Bacillus spizizenii, in the assay with Staphylococcus aureus and with Escherichia coli was inactive.

The molecule `CC(C)C1CCC(O)(COC(=O)C2=CC3C(C(C)C)CCC4(CO4)C3C(=O)OC2)C2C(=O)OCC(C(=O)O)=CC12` (stereo not drawn) yielded an IC50 in assay [1] of 30.8 µM. In addition, the results for the CC50 with HeLa and in the assay on MCF7 were 33 µM and 31.6 µM, respectively.

Take `CC(C)[C@H]1CC[C@@](O)(COC(=O)/C(=C/[C@@H]2[C@@H](C(C)C)CC[C@@]3(O)COC(=O)[C@@H]23)CO)[C@H]2C(=O)OCC(C(=O)O)=C[C@H]12`: the “growth inhibition (GI)” value with SW-620 and with NCI-H460 was “inactive” in each case. In addition, the result in the assay on Bacillus spizizenii, in the assay with Staphylococcus aureus and with Escherichia coli was inactive.

`CC(C)[C@H]1CCC(CO)=C[C@@H]1/C=C(\CO)C(=O)O`: the “growth inhibition (GI)” value in the assay with SW-620 and in the assay with NCI-H460 was “inactive” in each case. The outcome with Bacillus spizizenii, with Staphylococcus aureus and in the assay on Escherichia coli was inactive.

With `CC(C)[C@H]1CC[C@@](O)(COC(=O)/C(=C/[C@H]2C3=C(CC[C@@H]2C(C)C)COC3=O)CO)[C@H]2C(=O)OCC(C(=O)O)=C[C@H]12`, the “growth inhibition (GI)” value in the assay on SW-620 and in the assay on NCI-H460 was “inactive” throughout. The result in the assay on Bacillus spizizenii, in the assay on Staphylococcus aureus and with Escherichia coli was inactive.

Regarding `CC(C)[C@H]1CC[C@@](O)(COC(=O)C2=C[C@H]3[C@@H](OC2)[C@H](CO)CC[C@@H]3C(C)C)[C@H]2C(=O)OCC(C(=O)O)=C[C@H]12`, the “growth inhibition (GI)” value in the assay with SW-620 and in the assay with NCI-H460 was “inactive” throughout. Moreover, the outcome in the assay with Bacillus spizizenii, with Staphylococcus aureus and in the assay with Escherichia coli was inactive.

Turning to `CC(C)[C@H]1CC[C@@](O)(COC(=O)/C(=C/[C@H]2C=C(CO)CC[C@@H]2C(C)C)CO)[C@H]2C(=O)OCC(C(=O)O)=C[C@H]12`, the “growth inhibition (GI)” value with SW-620 and in the assay with NCI-H460 was “inactive” in each case. For the same molecule, the outcome in the assay with Bacillus spizizenii, with Staphylococcus aureus and in the assay on Escherichia coli was inactive.

On to `CC(C)[C@H]1CC[C@@]2(OC(=O)/C(=C/[C@H]3C4=C(CC[C@@H]3C(C)C)COC4=O)CO)COC(=O)[C@H]2[C@@H]1/C=C(\CO)C(=O)O`, for which the “growth inhibition (GI)” value in the assay with SW-620 and in the assay with NCI-H460 was “inactive” in each case. Also, the outcome in the assay with Bacillus spizizenii, in the assay on Staphylococcus aureus and with Escherichia coli was inactive.

As for `CC(C)[C@H]1CC[C@@](O)(COC(=O)/C(=C/[C@H]2C3=C(CC[C@@H]2C(C)C)COC3=O)CO)[C@@H](C(=O)O)[C@@H]1/C=C(\CO)C(=O)O`, the “growth inhibition (GI)” value in the assay on SW-620 and with NCI-H460 was “inactive” throughout. For the same molecule, the result in the assay with Bacillus spizizenii, in the assay on Staphylococcus aureus and in the assay on Escherichia coli was inactive.

In the case of `CC(=O)OCC1=C[C@H](/C=C(\CO)C(=O)O)[C@@H](C(C)C)CC1`, the “growth inhibition (GI)” value in the assay on SW-620 and in the assay on NCI-H460 was “inactive” each time. Moreover, the outcome in the assay with Bacillus spizizenii, in the assay with Staphylococcus aureus and in the assay with Escherichia coli was inactive.

The record behind these values is ChEMBL document CHEMBL4371093, “Divirensols: Sesquiterpene Dimers from the Australian Termite Nest-Derived Fungus Trichoderma virens CMB-TN16” (J Nat Prod, 2019).
